Laboratory results reported in ChEMBL document CHEMBL1255538, “Synthesis and molecular docking study of novel coumarin derivatives containing 4,5-dihydropyrazole moiety as potential antitumor agents” (Bioorg Med Chem Lett, 2010).
pIC50: −log10 of the molar value. ≈ marks a conversion by molar mass, not a printed value.

Experiments:
[1] = target: Telomerase reverse transcriptase (Homo sapiens, UniProt O14746); assay: Inhibition of telomerase in human SGC7901 cells by TRAP assay; type: cell-based, SGC-7901; conditions: for IC50: sgc-7901; for pIC50: read-out: IC50
Procedure, shortened: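 Modified TRAP assay using SGC-7901 cell extract as the telomerase source. IC50 taken from three experiments in triplicate, mean ± SD.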

[2] = test system: PC-3; assay: Cytotoxicity against human PC3 cells after 48 hrs by MTT assay; type: functional, cell-based
Procedure, shortened: (§1)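 Tumour cells grown to log phase in RPMI 1640 with 10% FBS, seeded at 3 × 10⁴ cells/mL, preincubated 24 h at 37 °C, 5% CO₂. Test samples at pre-set concentrations were added to 6 wells, with 5-fluorouracil as positive reference, for 48 h. MTT was then added for 4 h, formazan was dissolved in DMSO and absorbance read at 570 nm. IC50 from three experiments in triplicate, mean ± SD.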

[3] = test system: SGC-7901; assay: Cytotoxicity against human SGC7901 cells after 48 hrs by MTT assay; type: functional, cell-based; procedure, shortened: as §1
[4] = target: DNA polymerase I, thermostable (Thermus aquaticus, UniProt P19821); assay: Inhibition of Taq polymerase; conditions: for pIC50: read-out: IC50
Procedure, shortened: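 Taq polymerase inhibition was monitored alongside the modified TRAP assay to detect interference with the amplification step. IC50 was the concentration giving 50% Taq polymerase inhibition.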

[5] = test system: A-431; assay: Cytotoxicity against human A431 cells after 48 hrs by MTT assay; type: functional, cell-based; procedure, shortened: as §1
[6] = test system: SGC-7901; assay: Selectivity index, ratio of IC50 for Taq polymerase to IC50 for telomerase in human SGC7901 cells; type: cell-based
Procedure, shortened: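 Ratio of the concentration giving 50% Taq polymerase inhibition to the concentration giving 50% telomerase inhibition. Telomerase was measured by modified TRAP with SGC-7901 cell extract.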

[7] = Homo sapiens, PC-3, 48 h, read-out: IC50
[8] = Homo sapiens, SGC-7901, 48 h, read-out: IC50
[9] = Homo sapiens, A-431, 48 h, read-out: IC50

Sequence of Telomerase reverse transcriptase (O14746 whole entry): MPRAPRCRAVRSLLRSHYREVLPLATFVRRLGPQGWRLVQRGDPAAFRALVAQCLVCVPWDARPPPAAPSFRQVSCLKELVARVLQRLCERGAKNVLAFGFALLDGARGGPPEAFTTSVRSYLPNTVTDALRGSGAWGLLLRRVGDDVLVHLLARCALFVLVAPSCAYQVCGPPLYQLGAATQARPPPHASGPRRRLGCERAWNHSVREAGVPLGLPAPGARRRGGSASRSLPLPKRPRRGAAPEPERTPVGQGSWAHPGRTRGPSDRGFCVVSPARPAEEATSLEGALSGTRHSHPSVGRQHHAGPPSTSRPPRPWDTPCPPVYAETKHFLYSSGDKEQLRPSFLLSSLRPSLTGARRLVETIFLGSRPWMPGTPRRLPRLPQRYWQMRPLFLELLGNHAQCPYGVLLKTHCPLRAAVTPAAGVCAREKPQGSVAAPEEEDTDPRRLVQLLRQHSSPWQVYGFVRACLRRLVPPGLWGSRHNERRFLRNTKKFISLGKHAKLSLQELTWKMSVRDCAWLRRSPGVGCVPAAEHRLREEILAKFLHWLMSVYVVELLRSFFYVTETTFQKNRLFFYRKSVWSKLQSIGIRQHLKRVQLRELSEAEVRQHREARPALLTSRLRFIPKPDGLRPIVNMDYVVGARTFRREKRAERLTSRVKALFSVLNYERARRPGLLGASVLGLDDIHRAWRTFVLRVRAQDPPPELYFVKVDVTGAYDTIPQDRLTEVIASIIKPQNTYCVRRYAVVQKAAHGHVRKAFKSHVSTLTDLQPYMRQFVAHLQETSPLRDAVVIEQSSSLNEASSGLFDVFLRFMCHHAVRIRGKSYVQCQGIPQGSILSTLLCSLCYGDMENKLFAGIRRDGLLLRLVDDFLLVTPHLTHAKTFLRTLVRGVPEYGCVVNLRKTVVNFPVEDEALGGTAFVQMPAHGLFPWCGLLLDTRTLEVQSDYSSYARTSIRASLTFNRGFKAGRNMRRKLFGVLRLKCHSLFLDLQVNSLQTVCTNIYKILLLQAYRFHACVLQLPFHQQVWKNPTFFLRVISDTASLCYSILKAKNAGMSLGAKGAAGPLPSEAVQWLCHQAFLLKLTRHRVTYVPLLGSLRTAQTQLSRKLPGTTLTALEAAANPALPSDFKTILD
Sequence of DNA polymerase I, thermostable (P19821 whole entry): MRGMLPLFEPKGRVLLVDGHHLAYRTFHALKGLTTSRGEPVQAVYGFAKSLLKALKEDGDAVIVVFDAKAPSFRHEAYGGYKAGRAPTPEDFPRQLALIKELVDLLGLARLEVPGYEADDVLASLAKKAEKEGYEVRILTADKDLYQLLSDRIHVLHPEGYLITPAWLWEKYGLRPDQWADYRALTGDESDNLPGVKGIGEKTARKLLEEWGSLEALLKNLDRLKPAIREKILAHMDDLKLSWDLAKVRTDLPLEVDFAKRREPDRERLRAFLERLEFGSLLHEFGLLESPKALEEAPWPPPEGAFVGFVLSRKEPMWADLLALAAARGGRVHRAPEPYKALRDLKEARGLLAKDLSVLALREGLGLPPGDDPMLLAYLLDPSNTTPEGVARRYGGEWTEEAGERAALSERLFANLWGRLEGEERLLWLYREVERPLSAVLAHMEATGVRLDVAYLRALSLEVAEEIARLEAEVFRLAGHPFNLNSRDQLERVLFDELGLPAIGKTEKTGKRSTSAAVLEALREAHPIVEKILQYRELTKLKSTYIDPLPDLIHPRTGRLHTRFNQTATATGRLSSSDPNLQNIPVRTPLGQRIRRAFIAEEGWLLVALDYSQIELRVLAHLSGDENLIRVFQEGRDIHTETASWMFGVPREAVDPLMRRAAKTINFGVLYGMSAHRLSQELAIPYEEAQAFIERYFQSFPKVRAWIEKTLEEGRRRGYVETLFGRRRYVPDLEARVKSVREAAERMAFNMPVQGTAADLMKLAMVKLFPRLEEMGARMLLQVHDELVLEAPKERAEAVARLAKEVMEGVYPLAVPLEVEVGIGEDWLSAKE

SMILES | IC50 [1] | IC50 [2, 7] [µg/mL] | IC50 ([3]; sgc-7901) | IC50 [4] | IC50 ([5]; a-431) | pIC50 [1] | Selectivity Index [6] | IC50 [3, 8] [µg/mL] | pIC50 [4] | IC50 [5, 9] [µg/mL] | IC50 ([2]; pc-3)
CC1=NN(C=O)C(c2ccccc2O)C1 (centres undefined) | Not Active | 65.1 (≈ 319 µM) | Not Active | Not Active | Not Active |  |  |  |  |  | 
CC(=O)N1N=C(c2cc3ccccc3oc2=O)CC1c1ccc(O)cc1 (centres undefined) |  | 58.7 (≈ 169 µM) |  |  |  | 4.54 | 2 | 35.9 (≈ 103 µM) | 4.23 | 73 (≈ 209 µM) | 
COc1ccc(C2CC(c3cc4ccccc4oc3=O)=NN2C(C)=O)cc1 (centres undefined) |  |  |  | Not Active |  | 4.44 |  | 48.7 (≈ 134 µM) |  | 68.7 (≈ 190 µM) | Not Active
CC(=O)N1N=C(c2cc3ccccc3oc2=O)CC1c1ccccc1Cl (centres undefined) |  | 55.1 (≈ 150 µM) |  |  |  | 5.19 | 2.6 | 29.9 (≈ 81.6 µM) | 4.77 | 50.6 (≈ 138 µM) | 
CC(=O)N1N=C(c2cc3c(Br)cccc3oc2=O)CC1c1ccc(O)cc1 (centres undefined) |  | 38.8 (≈ 90.7 µM) |  |  |  | 5.40 | 2.5 | 22.3 (≈ 52.3 µM) | 5.00 | 68.3 (≈ 160 µM) | 
CC(=O)N1N=C(c2cc3c(Br)cccc3oc2=O)CC1c1ccccc1 (centres undefined) |  | 58.1 (≈ 141 µM) |  |  |  | 5.74 | 2.2 | 28.9 (≈ 70.3 µM) | 5.40 | 48.1 (≈ 117 µM) | 
CC[n+]1c(-c2ccccc2)c2cc(N)ccc2c2ccc(N)cc21 [HOMIDIUM BROMIDE] |  |  |  |  |  | 5.60 |  |  |  |  | 
O=c1[nH]cc(F)c(=O)[nH]1 [FLUOROURACIL] |  | 2.48 (≈ 19.1 µM) |  |  |  |  |  |  |  | 2.17 (≈ 16.7 µM) | 
COc1ccc(/C=C/C(=O)c2cc3ccccc3oc2=O)cc1 | Not Active |  | Not Active | Not Active | Not Active |  |  |  |  |  | Not Active
CC(=O)N1N=C(c2cc3ccccc3oc2=O)CC1c1ccccc1 (centres undefined) |  | 40.2 (≈ 121 µM) |  |  |  | 5.70 | 3 | 2.69 (≈ 8.09 µM) | 5.22 | 51.7 (≈ 156 µM) | 
CC(=O)N1N=C(c2cc3ccccc3oc2=O)CC1c1ccc(Cl)cc1Cl (centres undefined) |  | 46.7 (≈ 116 µM) |  |  |  | 5.02 | 2.1 | 39.9 (≈ 99.5 µM) | 4.68 | 68.7 (≈ 171 µM) | 
